# UPR XBP1 act = adaptive UPR (XBP1) activation. CHO-XBP1 luciferase reporter, IRE1-XBP1 UPR activation, luminescence; percent of tunicamycin response, DMSO as zero. activation, % at 20 µM. 0.33% of 330,000 active;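 active = versus positive control, 20 µM dose yields 30% or more activation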
#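 incubation = overnight seeding at 37 °C, 6 h compound treatment at 37 °C | assay system = CHO-XBP1 cells stably carrying IRE1-XBP1-driven luciferase reporter | input = 1000 cells per well | detection = luciferase luminescence | dosing = single point, 20 µM final compound, 1% DMSO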
# UPR CHOP act = apoptotic UPR (CHOP) activation | CHO-CHOP luciferase reporter, luminescence; percent of tunicamycin response over DMSO baseline | activation, % at 10 µM | 0.34% of 330,000 active | AID 449763;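 active = at 10 µM dose, activation of 40% or more, normalized to positive control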
#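 System: CHO-CHOP luciferase reporter cell line; amount: 500 cells/well; buffer or medium: F12 medium containing 10% fetal bovine serum; incubation: 6 h compound exposure at 37 °C after overnight seeding; measured by: luciferase luminescence after 10 min with Steady-Glo reagent; evaluation: % reporter activation, DMSO baseline versus tunicamycin full activation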
# UBC13 polyUb = blocks human UBC13 polyubiquitin chain formation. 0.47% of 330,000 active. TR-FRET. AID 485273. P61088. inhibition, % at 20 µM; in the data active = inhibition above about 45%, passing the limit was not always enough
# Mdm2 MdmX PPI = human Mdm2/MdmX binding inhibition. 3% of 330,000 active. inhibition, % at 8 µM. SaOS-2 split-luciferase Mdm2/MdmX complementation, luminescence;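 active = inhibition of at least 50% at 8 µM in the primary screen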
# Apaf1 inhib = human Apaf-1 inhibition. 0.71% of 330,000 active. O14727. AID 489030. reconstituted apoptosome caspase-3 activity, DEVD-Rh110 fluorescence. inhibition, % at 20 µM; active = inhibition of at least 40% at 20 µM
# Target sequence (O14727 whole entry, looked up): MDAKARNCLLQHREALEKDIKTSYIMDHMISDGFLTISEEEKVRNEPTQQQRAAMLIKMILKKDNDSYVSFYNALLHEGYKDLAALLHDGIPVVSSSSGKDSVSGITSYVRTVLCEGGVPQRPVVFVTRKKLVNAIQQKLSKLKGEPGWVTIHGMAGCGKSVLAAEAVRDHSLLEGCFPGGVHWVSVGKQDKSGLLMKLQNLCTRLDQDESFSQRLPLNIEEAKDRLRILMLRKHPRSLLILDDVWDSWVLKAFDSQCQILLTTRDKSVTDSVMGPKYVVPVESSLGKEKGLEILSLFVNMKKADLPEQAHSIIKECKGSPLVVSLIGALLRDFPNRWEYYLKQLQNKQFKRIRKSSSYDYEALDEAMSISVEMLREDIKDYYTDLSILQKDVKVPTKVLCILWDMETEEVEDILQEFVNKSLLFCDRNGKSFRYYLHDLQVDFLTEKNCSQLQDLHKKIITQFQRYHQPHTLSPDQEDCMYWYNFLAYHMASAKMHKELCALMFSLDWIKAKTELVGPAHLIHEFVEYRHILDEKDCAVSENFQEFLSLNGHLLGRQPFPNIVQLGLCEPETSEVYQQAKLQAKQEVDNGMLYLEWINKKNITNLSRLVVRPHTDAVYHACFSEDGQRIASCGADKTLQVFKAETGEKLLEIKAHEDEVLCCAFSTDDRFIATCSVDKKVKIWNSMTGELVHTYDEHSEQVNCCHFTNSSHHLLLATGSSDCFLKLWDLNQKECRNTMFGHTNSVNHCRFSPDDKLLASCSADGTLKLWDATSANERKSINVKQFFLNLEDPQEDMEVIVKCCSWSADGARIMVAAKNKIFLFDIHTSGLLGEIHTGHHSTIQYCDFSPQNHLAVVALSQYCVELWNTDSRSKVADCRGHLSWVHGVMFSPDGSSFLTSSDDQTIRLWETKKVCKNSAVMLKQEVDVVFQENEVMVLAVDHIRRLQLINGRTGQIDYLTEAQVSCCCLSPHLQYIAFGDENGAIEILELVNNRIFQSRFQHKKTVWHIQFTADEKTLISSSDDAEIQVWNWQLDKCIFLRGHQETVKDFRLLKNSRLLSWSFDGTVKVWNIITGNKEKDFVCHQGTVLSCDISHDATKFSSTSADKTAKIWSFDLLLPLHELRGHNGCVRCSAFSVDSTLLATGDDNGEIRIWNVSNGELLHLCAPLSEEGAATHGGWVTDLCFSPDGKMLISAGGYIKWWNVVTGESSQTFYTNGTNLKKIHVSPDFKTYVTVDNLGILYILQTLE
#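 Assay system: Apoptosome proteins | Medium: pH 7.5 Hepes buffer with CHAPS, BSA, DTT | Also added: Cytochrome c and DEVD-Rh110 substrate | Times: 30 min plus 50 min, RT | Detection: Rhodamine 110 fluorescence at Ex 480/Em 540 nm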
# Mdm2 MdmX conf = human Mdm2/MdmX binding inhibition, confirmed; shares compounds with Mdm2 MdmX PPI; luminescent assay; inhibition, % at 8 µM; 55% of 10,000 active; AID 489028; in the data active = inhibition above about 40%
# Full FLuc ctr = inhibits full-length luciferase, flagging false Mdm2/MdmX hits; shares compounds with Mdm2 MdmX PPI; SaOS-2 full-length luciferase counterscreen, luminescence; inhibition, % at 8 µM; 77% of 6,200 active;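 active = mean inhibition at 8 µM reaching about 37%, which flags the compound as non-specific, limit read from the data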;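 also: p53-null SaOS-2 cells with luciferase driven by a doxycycline-inducible promoter; compound on cells about two nights before reading with doxycycline added after day one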
# Hits are given with their value; n = inactive; u = inconclusive; x = no result given. Sampled rows, rich in hits. Any-hit rate of the full collection: about 4.1%.
SMILES,UPR XBP1 act,UPR CHOP act,UBC13 polyUb,Mdm2 MdmX PPI,Apaf1 inhib,Mdm2 MdmX conf,Full FLuc ctr
O=C(NC1CCCC1)c1cc2nc(-c3ccccc3)cc(-c3ccccc3)n2n1,n,n,n,54.9,n,n,x
CS(=O)(=O)c1ccc(C(=O)Nc2ccc(N3CCOCC3)cc2)c(Cl)c1,n,n,n,n,n,x,x
Cc1nn(Cc2ccc(Cl)c(Cl)c2)c(C)c1NC(=O)c1sc2ccccc2c1Cl,n,n,n,53,n,n,x
CCCCNC(=S)N/N=C1\C(=O)c2cccc3cccc1c23,n,n,n,n,n,x,x
Cc1ccc(C)c(C(C)NC(=O)c2ccc(Br)o2)c1 (configuration not stated),n,n,n,n,n,x,x
COc1ccc(Nc2ncnc3scc(-c4ccc(OC)cc4)c23)cc1,n,n,n,n,n,x,x
COC(=O)C1=C(C(=O)OC)[C@@H]2N(Cc3ccccc3)c3ccccc3[C@@]23C[C@@H](C(=O)OC)N(C(=O)COCc2ccccc2)C3=N1,n,n,n,63,n,n,x
CCOC(=O)N=Nc1c2ccccc2c2nc3no[nH]c3nc12,n,n,n,100,88,100,n
CN(CC(=O)Nc1ccccc1Cl)C(=O)COC(=O)c1nc(Cl)c(Cl)c(Cl)c1Cl,n,n,n,78,n,41,n
CN(CC(=O)Nc1ccccc1Cl)C(=O)COC(=O)c1ccc(Cl)nc1,n,n,n,n,n,x,x
Cc1cccc(CN2CCN(C(=O)CCl)CC2)c1,n,n,n,64,n,n,x
O=C(C1CCCN(c2ncnc3c2nc2n3CCCCC2)C1)N1CCN(c2cccc(Cl)c2)CC1 (configuration not stated),n,n,n,56.7,n,n,x
CCn1c(=O)cc(SCC(=O)N2CCN(c3ccccc3F)CC2)c2ccccc21,n,n,n,56,n,44,86
COc1cc(OC)c(OC)cc1/C=C1\CCC/C(=C\c2cc(OC)c(OC)cc2OC)C1=O,n,n,n,67,n,43,82
COc1ccccc1N1C(=O)CC(Sc2ccccc2N)C1=O (configuration not stated),n,n,n,n,n,x,x
COc1ccccc1N(C(=O)c1snc(C(N)=O)c1N)C(C(=O)NCc1ccccc1)c1ccc(O)cc1 (configuration not stated),n,n,n,n,n,x,x
O=[N+]([O-])c1cccc(S(=O)(=O)NCC2CC3CCC2C3)c1 (configuration not stated),n,n,n,n,n,x,x
Cc1ccc(/C=C2\SC(=S)N(CCCC(=O)NC3CCCC3)C2=O)cc1,n,n,n,63,n,n,x
COc1cccc(/C=C2/SC(=S)N(CCCC(=O)Nc3ccc(O)cc3)C2=O)c1,n,n,n,100,n,85,n
O=C(CC1Oc2ccccc2NC1=O)NCc1ccccc1 (configuration not stated),n,n,n,n,n,x,x
COc1ccc(C(=O)NC(=S)NNC(=O)c2cnccn2)cc1,n,n,n,64.2,n,56.8,40.6
CCOC(=O)N1CCN(C(=O)c2ccc3c(c2)sc2nc(-c4ccccc4)cn23)CC1,n,n,n,n,n,x,x
CC(C)=CCc1cc([C@@H]2COc3c(ccc4c3C=CC(C)(C)O4)C2)c(O)cc1O,n,n,n,64,n,n,x
O=C1Nc2ccccc2OCc2c1cccc2[N+](=O)[O-],n,n,n,n,n,x,x
Cc1cc(-c2ccccc2)c2ccc(NC(=O)C(C)(C)C)nc2n1,n,n,n,n,n,x,x
SMILES,UPR XBP1 act,UPR CHOP act,UBC13 polyUb,Mdm2 MdmX PPI,Apaf1 inhib,Mdm2 MdmX conf,Full FLuc ctr
Cn1cc([N+](=O)[O-])c(C(=O)Nc2ccc(C3CCCCC3)cc2)n1,n,n,n,59,n,n,154
CCC(=O)c1ccccc1OCCCCn1cncn1,n,n,n,n,n,x,x
O=C1N(c2ccccc2C(F)(F)F)O[C@@]1(c1ccccc1)C1CCCCC1,n,n,n,87,n,50,52
CCC1CSC(Nc2ccc(C(=O)/C=C/c3ccc(Oc4ccccc4)cc3)cc2)=N1 (configuration not stated),n,n,n,54.9,n,n,x
CCOC(=O)c1ccc(-c2ccc(/C=N/NC(=O)Cc3nnc(N)s3)o2)cc1,n,n,n,n,n,x,x
CCC1(C)Cc2sc3c(=O)[nH]c(=S)[nH]c3c2CO1 (configuration not stated),n,n,u,n,n,x,x
COc1ccc(COc2cc(-c3cccc(OC)c3)nc3ccc(NC(=O)c4ccc(OC)cc4)cc23)cc1,n,n,n,52,n,40,62
CCS(=O)(=O)Nc1cccc(-c2ccc3nnc(C)n3n2)c1,n,n,n,n,n,x,x
Cc1ccccc1Nc1c(-c2cccnc2)nc2ccccn12,n,n,n,n,n,x,x
Cc1cc(C)nc(NC(=NCCc2c[nH]c3ccccc23)NC(=O)Nc2ccc(Cl)c(Cl)c2)n1,n,n,n,n,n,x,x
COc1cc(NC(=O)N[C@H](C(=O)O)C(C)C)cc(OC)c1,n,n,n,n,n,x,x
CN1CCN(C(=O)/C=C/c2c(F)cccc2Cl)CC1,n,n,n,n,n,x,x
CSc1cccc(NC(=O)CN(Cc2ccc(Cl)cc2)S(C)(=O)=O)c1,n,n,n,n,n,x,x
O=C(CCC1CCCC1)NC1CCCCC1,n,n,n,n,n,x,x
COc1ccccc1C(NC(C)=O)c1c(O)ccc2ccc(O)cc12 (configuration not stated),n,n,n,n,n,x,x
O=C(Nc1ccc(Cl)cn1)c1cccc2ccccc12,n,n,n,52,n,42,71
O=C(Nn1c(C2CCCCC2)nc2ccccc2c1=O)c1ccc([N+](=O)[O-])cc1,n,n,n,n,n,x,x
CSc1ccc(/C=C/c2ccc3cccc(O)c3n2)cc1,n,n,n,n,n,x,x
Cc1ccc(NC(=O)c2cnccn2)nc1,n,n,n,53,n,n,x
